Source: paper PMC3706105 (Breast cancer research and treatment, 2012)
One block for each compound: values may come before it.

Assays:
MCF-7 [1] = test: Cell cycle analysis; type: cell-based, human; settings: MCF-7, 10ppm, 48 hours
[2] = tested on: MCF-7 secondary mammospheres; test: XTT viability assay on mammospheres; type: cell-based, human; settings: 5 days
ALDH1 = test: Aldefluor ALDH1 activity in mammospheres; type: cell-based, human; settings: MCF-7 primary mammospheres grown with GR-24; vehicle 6%
MDA-MB-231 [3] = test: Crystal violet growth assay; type: cell-based, human
Summary of the method: (§1)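 Cell seeding in 96-well plates was 1500 cells/well (MDA-MB-231, MDA-MB-436, BJ fibroblasts) or 4000 (MCF-7). Next day, phenol-free DMEM with 10% charcoal-stripped FBS plus test compound at 0.5–10 ppm (1.65–33 μM) or acetone vehicle, for up to 10 days. Plates were fixed and stained 15 min with 0.5% crystal violet/25% methanol, washed, dried, and dye eluted in 0.1 M sodium citrate; absorbance 560 nm, % of vehicle, triplicates ± SD. Day-7 IC50 by linear-regression interpolation.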

MCF-7 [4] = test: Crystal violet growth assay; type: cell-based, human
Summary of the method: as §1

MDA-MB-436 [5] = test: Cell cycle analysis; type: cell-based, human; settings: MDA-MB-436, 10ppm, 48 hours
MCF10A [6] = test: Cell cycle analysis; type: cell-based; settings: 0.5-10ppm, 48 hours
MDA-MB-231 [7] = test: Cell cycle analysis; type: cell-based, human; settings: 48 hours
MDA-MB-231 mammospheres = test: Mammosphere formation; type: cell-based, human
Summary of the method: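 Single-cell MDA-MB-231 suspensions grown as mammospheres in serum-free phenol-red-free CnT-27 medium with growth additives on ultralow-attachment 96-well plates. Next day, test compound (ppm) or vehicle (0.6% acetone final) added; medium replenished every 3–4 days. Mammospheres above size threshold counted per well; triplicate wells, mean ± SD, two-tailed paired t-test versus vehicle.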

BJ fibroblasts = test: Crystal violet growth assay; type: cell-based; settings: 0.5 to 10ppm, up to 10 days
Summary of the method: as §1

MCF-7 mammospheres [8] = test: Mammosphere formation; type: cell-based, human; settings: MCF-7 primary mammospheres
Summary of the method: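 MCF-7 cells trypsinised (0.05% trypsin/EDTA), PBS-washed twice and sieved to single cells. Diluted to 10,000 cells/mL in serum-free phenol-red-free MEBM with 5 μg/ml insulin, 20 ng/ml EGF, 20 ng/ml bFGF, 1× B27 and 0.5 μg/ml hydrocortisone, and plated on ultralow-attachment 96-well plates. Next day, test compound (ppm) or 0.6% acetone final vehicle added; medium replenished every 3–4 days. Spheres over size threshold counted per well at 5×; triplicate wells ± SD, paired t-test.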

MDA-MB-436 [9] = test: Crystal violet growth assay; type: cell-based, human
Summary of the method: as §1

MCF-7 mammospheres [10] = test: Integrity of mature primary mammospheres; type: cell-based, human; settings: mature MCF-7 mammospheres; for mammosphere numbers (≥100μM), percentage of vehicle treated control: 5 days of treatment, vehicle control 86.7±6.8
MCF-7 [11] = test: XTT viability assay; type: cell-based, human; settings: MCF-7, XTT
Summary of the method: (§2)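 Seeding in normal growth medium in 96-well plates: 1500 cells/well for MCF10A, MDA-MB-231 and MDA-MB-436, 4000 for MCF-7. Next day, phenol-free DMEM with 10% charcoal-stripped FBS containing final concentrations of test compound or acetone vehicle, the vehicle matched to the highest dose only. After 3 days, XTT reagent 2–3 h at 37 °C. Absorbance at 450 nm minus 750 nm reference and medium blank, expressed as % of control; IC50 interpolated from sigmoidal dose–response curves.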

P38 MAPK = test: Immunoblot pP38; type: cell-based, human; settings: densitometry of immunoblot
Summary of the method: (§3)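 MDA-MB-231 cells treated with test compound, e.g. 10 ppm for 1–24 h. For P38 inhibition, cells were pretreated 1 h with SB203580, then co-treated 4 h. Lysed in Tris pH 7.5/NP-40/SDS/deoxycholate buffer with phosphatase and protease inhibitors. 20–50 μg protein resolved by 10 or 12% SDS-PAGE, wet-transferred and blocked in 5% BSA/TBS-Tween. Phospho-specific primaries at 1:1000, HRP secondaries at 1:5,000, chemiluminescent detection; band densitometry.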

MCF10A [12] = test: XTT viability assay; type: cell-based
MDA-MB-231 [13] = test: XTT viability assay; type: cell-based, human; settings: MDA-MB-231, XTT
Summary of the method: as §2

BJ fibroblast = test: Cell cycle analysis; type: cell-based; settings: 5 ppm, 48 hours
T47D = test: XTT viability assay; type: cell-based, human
MDA-MB-231 cells [14] = test: Hoechst33342 nuclear staining; type: cell-based, human; settings: MDA-MB-231, 5-10 ppm, 24 hours, Hoechst staining
ATF2 = test: Immunoblot pATF2; type: cell-based, human
Summary of the method: as §3

MDA-MB-231 cells [15] = test: XTT viability after timed SL exposure and removal; type: cell-based, human; settings: MDA-MB-231, 5ppm and 10ppm, XTT at 24 hours
Summary of the method: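 MDA-MB-231 cells exposed to test compound at 5 or 10 ppm for 2, 4 or 24 h. Medium was then removed, cells washed, and growth medium without compound added. XTT viability read 24 h after treatment start, as % of vehicle controls, mean ± SD; two-tailed paired Student's t-test against vehicle.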

MDA-MB-436 [16] = test: XTT viability assay; type: cell-based, human; settings: MDA-MB-436, XTT
Summary of the method: as §2

MAPKAPK = test: Immunoblot pT334 MAPKAPK; type: cell-based, human; settings: MDA-MB-231, SB203580 exposure
Summary of the method: as §3

- IC50 of long-term proliferation (MDA-MB-231 [3]; MDA-MB-231, 7 days): 5.7 ppm
- IC50 (MDA-MB-231 [3]; read-out: IC50 of long-term proliferation, MDA-MB-231, 7 days): 18.8 µM
- IC50 of long-term proliferation (MCF-7 [4]; MCF-7, 7 days): 5.7 ppm
- IC50 (MCF-7 [4]; read-out: IC50 of long-term proliferation, MCF-7, 7 days): 18.8 µM
- IC50 of long-term proliferation (MDA-MB-436 [9]; MDA-MB-436, 7 days): 5.2 ppm
- IC50 (MDA-MB-436 [9]; read-out: IC50 of long-term proliferation, MDA-MB-436, 7 days): 17.2 µM
SMILES: CC1=C[C@H](O/C=C2/C(=O)O[C@@H]3c4ccccc4C[C@H]23)OC1=O [GR-24]
- change in subG1 fraction (MCF-7 [1]): no change
- mammosphere viability (% of vehicle control) ([2]; 2.5ppm): 68.6%±12.4
- reduction of mammosphere viability ([2]; 5ppm): approximately 80%
- mammosphere viability (% of vehicle control) ([2]; 5ppm, control 98.4%± 3.4): 16.4%± 4.6
- ALDH activity (percentage of ALDH positive cells) (ALDH1): 2%
- increase in sub-G1/apoptotic fraction compared to vehicle (MDA-MB-436 [5]): 3.4 fold
- change in cell cycle distribution (MCF10A [6]): no change
- increase in sub-G1/apoptotic fraction compared to vehicle (MDA-MB-231 [7]; MDA-MB-231, 10ppm): 4.6 fold
- mammosphere growth (MDA-MB-231 mammospheres; 2.5ppm): severely attenuated
- mammosphere formation (MDA-MB-231 mammospheres; 5ppm): completely blocked
- growth compared to vehicle (BJ fibroblasts): no significant reduction in growth
- mammosphere growth (MCF-7 mammospheres [8]; 0.5ppm): inhibited to a lesser degree
- mammosphere formation (MCF-7 mammospheres [8]; 1ppm): severely attenuated
- mammosphere formation (MCF-7 mammospheres [8]; 2.5 –5ppm): completely inhibited

- IC50 (ppm) at 72hours (MCF-7 [11]): 8.1 ppm
- IC50 (ppm) at 72hours (MDA-MB-231 [13]): 2.9 ppm
- IC50 (ppm) at 72hours (T47D): 8.6 ppm
- IC50 (ppm) at 72hours (MDA-MB-436 [16]): 5.9 ppm
SMILES: CC1=CC(O/C=C2/C(=O)c3c(c4cc(-c5scc6c5OCCO6)ccc4n3C)C2C)OC1=O (stereo not drawn) [ST362]
- mammosphere numbers (≥100μM), percentage of vehicle treated control (MCF-7 mammospheres [10]; 2.5ppm): 6±1.7%
- mammosphere morphology (MCF-7 mammospheres [10]; 5 and 2.5ppm, after 48 hours): looser morphology and appeared to be dissociating
- mammosphere numbers (≥100μM), percentage of vehicle treated control (MCF-7 mammospheres [10]; 5ppm): 8.3±3.5%
- increase in pP38 levels compared to vehicle (P38 MAPK; MDA-MB-231, 4 hours): 5 fold
- increase in pP38 levels compared to vehicle (P38 MAPK; MDA-MB-231, 8 hours): 13 fold
- IC50 (ppm) at 72hours (MCF10A [12]): >15 ppm
- reduction in viability (MCF10A [12]; between day 10 and 14 (so in the source)): 20%
- SubG1/poptosis (BJ fibroblast; vehicle 0.21): 0.72
- Cell Cycle Distribution (%) S (BJ fibroblast; vehicle 2.510): 1.580%
- Cell Cycle Distribution (%) G2 (BJ fibroblast; vehicle 10.17): 12.86%
- Cell Cycle Distribution (%) G1 (BJ fibroblast; vehicle 84.25): 83.42%
- SubG1/poptosis (MDA-MB-231 [7]; MDA-MB-231, 5 ppm, vehicle 0.41): 4.17
- Cell Cycle Distribution (%) S (MDA-MB-231 [7]; MDA-MB-231, 5 ppm, vehicle 13.02): 11.90%
- Cell Cycle Distribution (%) G2 (MDA-MB-231 [7]; MDA-MB-231, 5 ppm, vehicle 24.08): 37.93%
- Cell Cycle Distribution (%) G1 (MDA-MB-231 [7]; MDA-MB-231, 5 ppm, vehicle 60.43): 42.17%
- nuclear changes indicative of apoptosis (MDA-MB-231 cells [14]): increased nuclear condensation and fragmentation
- phosphorylation of ATF2 (ATF2; MDA-MB-231, immunoblot, SL treatment 4-8 hours): induced
- cell viability after 2 hours exposure (MDA-MB-231 cells [15]; SL removed): No changes in cell viability
- cell viability after 4 hours exposure (MDA-MB-231 cells [15]; SL removed, p<0.01): significant decrease in viability
- cell viability after continual exposure (24h) compared to 4 hours exposure (MDA-MB-231 cells [15]; p<0.001): greater reduction in cell viability
- mammosphere formation (MCF-7 mammospheres [8]; 1ppm): significantly inhibited mammosphere formation
- mammosphere growth (MCF-7 mammospheres [8]; 2.5ppm, 7 days): able to block mammosphere growth

SMILES: C[S+]([O-])c1ccc(-c2nc(-c3ccncc3)c(-c3ccc(F)cc3)[nH]2)cc1 (stereo not drawn) [SB203580, reference compound]
- pT334 MAPKAPK phosphorylation (MAPKAPK): decreased in a dose dependent manner
- inhibition of ATF2 phosphorylation following SL treatment (ATF2; MDA-MB-231, 20 μM to 40 μM): did not inhibit ATF2 phosphorylation
